Measured values published in article PMC4390068 (Medicinal chemistry research : an international journal for …, 2014).
pIC50: −log10 of the molar value. Entries after “also recorded” stand apart in the source; their conditions may differ. Like-named read-outs stand apart in the source and are kept apart here. One block for each compound: values may come before it.

Assays:
[1] = tested on: iNOS protein expression in LPS-activated BV-2 microglial cells; test: Inducible NOS protein expression by immunohistochemistry; assay type: cell-based, murine; conditions: LPS-activated BV-2 cells; 4.4 and 8.9 µM chalcone (1)
How it was run: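 LPS (E. coli O111:B4, 1 µg/ml, 24 h) activated BV-2 cells at 0.5 × 10^6 cells/ml in phenol-red-free DMEM with 5 % FBS and 3 mM L-glutamine. Test compound came from DMSO stock diluted in HBSS + 5 mM HEPES pH 7.4, with final DMSO <0.5 %. Cells were fixed (4 % paraformaldehyde), permeabilised (0.1 % Triton X-100/PBS) and given rabbit N-terminal anti-iNOS, then Alexa Fluor 488 anti-rabbit (each 2 h, 37 °C), with propidium iodide counterstain and confocal imaging. Dexamethasone 1 µM served as comparator.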

[2] = Cell viability by resazurin; assay type: cell-based; conditions: mouse
[3] = tested on: LPS-activated BV-2 microglial cells; test: NO; assay type: cell-based, murine; conditions: for pIC50: read-out: LPS-NO2 IC50
[4] = tested on: LPS-stimulated BV-2 microglia cells; test: Inflammatory cytokines Multi-Analyte ELISArray MEM-004A; assay type: cell-based, murine; conditions: LPS-activated BV-2 cells, 24 h supernatant
How it was run: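 BV-2 cells were activated with E. coli O111:B4 LPS (1 µg/ml) plus test compound (final DMSO <0.5 %). Supernatants taken at 24 h were stored at −20 °C, then incubated with capture antibodies and mixed antigen standards (2 h, RT), biotinylated detection antibodies (1 h, RT), avidin–HRP (30 min) and development reagent. Absorbance was read at 450 nm, corrected at 570 nm. Results are % of LPS controls, mean ± STD, n = 2, Student's t test.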

SMILES: COc1cc(/C=C/C(=O)c2ccc(OC)c(OC)c2O)cc(OC)c1OC [Compound 1, 2′-hydroxy-3,4,5,3′,4′-pentamethoxychalcone]
- iNOS protein expression [1]: reducing iNOS protein expression; also recorded: reduction of iNOS protein
- CC50 ([2]; BV-2 microglial cells): 18.3 µM
- NO inhibition / anti-inflammatory effect (in words) ([3]; BV-2 cells, LPS 1 µg/ml): complete inhibition of NO
- IL-1α production and release [4]: attenuated
- IL-6 production and release [4]: attenuated
- IL-10 production and release [4]: attenuated

SMILES: C[C@@H]1C[C@H]2[C@@H]3CCC4=CC(=O)C=C[C@]4(C)[C@@]3(F)[C@@H](O)C[C@]2(C)[C@@]1(O)C(=O)CO [Dexamethasone, reference compound]
- CC50 [2]: > 50 µM

- pIC50 ([3]; BV-2 cells, LPS 1 µg/ml, 24 h, regression of min. 5 concentrations below 40 µM, n = 4): 5.66
SMILES: COc1cc(/C=C/C(=O)c2ccccc2O)cc(OC)c1OC [Compound 2, 2′-hydroxy-3,4,5-trimethoxychalcone]

- pIC50 ([3]; Mus musculus, BV-2, 24 h): 5.51
SMILES: CC(=N)NCCCC[C@H](N)C(=O)O [L-NIL, L-N6-(1-iminoethyl)lysine, reference compound]
